Assays:
[1] = target: T1, Kappa-type opioid receptor (Homo sapiens, UniProt P41145); experiment: Binding affinity against cloned human Opioid receptor kappa 1 transfected into chinese hamster ovary cells using [3H]U-69593 as radioligand; format: cell-based
In short: (§1)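 Competition binding in CHO cells transfected with cloned human opioid receptors, using [3H]DAMGO (μ), [3H]Cl-DPDPE (δ) and [3H]U69,593 (κ) as displaced radioligands. Hill slopes were examined. Data are averages of two experiments, each run in triplicate.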

Mu-type opioid receptor [2] = target: T2, Mu-type opioid receptor (Homo sapiens, UniProt P35372); experiment: Binding affinity against cloned human Opioid receptor mu 1 transfected into chinese hamster ovary cells using [3H]DAMGO as radioligand; format: cell-based; in short: as §1
[3] = target: T3, Opioid receptors; mu & kappa (Homo sapiens) (UniProt P41145+P35372); experiment: Ratio of (Ke) mu-opioid receptor to that of (Ke) kappa-opioid receptor; format: protein assay
In short: (§2)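 Selectivity ratios taken from [35S]GTPγS antagonist values in CHO membranes expressing cloned human receptors (μ with DAMGO, δ with Cl-DPDPE, κ with U69,593), as μ/κ and δ/κ. Values are means of five or six experiments.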

[4] = target: T4, Opioid receptors; delta & kappa (Homo sapiens) (UniProt P41145+P41143); experiment: Ratio of (Ke) delta-opioid receptor to that of (Ke) kappa-opioid receptor; format: protein assay; in short: as §2
[5] = target: T4, Opioid receptors; delta & kappa (Homo sapiens); experiment: Ratio of (Ki) delta-opioid receptor to that of (Ki) kappa-opioid receptor; format: protein assay
In short: (§3)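 Ki ratios μ/κ and δ/κ from competition binding in CHO cells with cloned human receptors, displacing [3H]DAMGO, [3H]Cl-DPDPE or [3H]U69,593. Data are averages of two experiments, each run in triplicate.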

Mu-type opioid receptor [6] = target: T2, Mu-type opioid receptor; experiment: Antagonistic activity against cloned human Opioid receptor mu 1 using DAMGO as ligand in [35S]GTP-gamma-S, assay; format: functional
[7] = target: T5, Delta-type opioid receptor (Homo sapiens, UniProt P41143); experiment: Binding affinity against cloned human Opioid receptor delta 1 transfected into chinese hamster ovary cells using [3H]Cl-DPDPE as radioligand; format: cell-based; in short: as §1
[8] = target: T3, Opioid receptors; mu & kappa (Homo sapiens); experiment: Ratio of (Ki) mu-opioid receptor to that of (Ki) kappa-opioid receptor; format: protein assay; in short: as §3
[9] = target: T5, Delta-type opioid receptor; experiment: Antagonistic activity against cloned human Opioid receptor delta 1 using DPDPE as ligand in [35S]GTP-gamma-S, assay; format: functional
[10] = target: T1, Kappa-type opioid receptor; experiment: Antagonistic activity against cloned human Opioid receptor kappa 1 using U69,593 as ligand in [35S]GTP-gamma-S, assay; format: functional

T1 sequence (P41145 whole entry): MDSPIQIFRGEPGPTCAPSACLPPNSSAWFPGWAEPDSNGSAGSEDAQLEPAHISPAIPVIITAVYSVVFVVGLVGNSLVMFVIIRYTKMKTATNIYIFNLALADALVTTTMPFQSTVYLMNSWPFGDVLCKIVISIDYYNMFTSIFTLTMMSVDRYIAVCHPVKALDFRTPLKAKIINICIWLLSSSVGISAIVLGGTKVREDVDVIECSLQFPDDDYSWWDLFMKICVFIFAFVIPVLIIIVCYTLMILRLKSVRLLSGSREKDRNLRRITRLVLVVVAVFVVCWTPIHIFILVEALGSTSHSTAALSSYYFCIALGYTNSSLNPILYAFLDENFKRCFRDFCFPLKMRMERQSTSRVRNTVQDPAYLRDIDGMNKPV
T5 sequence (P41143 whole entry): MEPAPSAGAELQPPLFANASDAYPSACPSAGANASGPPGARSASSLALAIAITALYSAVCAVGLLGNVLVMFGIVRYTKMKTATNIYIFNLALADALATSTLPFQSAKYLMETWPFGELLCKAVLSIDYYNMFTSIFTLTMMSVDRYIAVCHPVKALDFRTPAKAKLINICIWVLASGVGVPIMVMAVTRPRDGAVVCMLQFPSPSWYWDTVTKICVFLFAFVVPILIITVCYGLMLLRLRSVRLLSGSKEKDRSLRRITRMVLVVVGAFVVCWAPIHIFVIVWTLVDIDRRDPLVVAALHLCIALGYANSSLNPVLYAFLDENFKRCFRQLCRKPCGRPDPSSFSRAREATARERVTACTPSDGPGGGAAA
T4 sequence (P41143 whole entry, looked up): as the sequence (P41143 whole entry) above
T4 sequence (P41145 whole entry, looked up): as the sequence (P41145 whole entry) above
T2 sequence (P35372 whole entry): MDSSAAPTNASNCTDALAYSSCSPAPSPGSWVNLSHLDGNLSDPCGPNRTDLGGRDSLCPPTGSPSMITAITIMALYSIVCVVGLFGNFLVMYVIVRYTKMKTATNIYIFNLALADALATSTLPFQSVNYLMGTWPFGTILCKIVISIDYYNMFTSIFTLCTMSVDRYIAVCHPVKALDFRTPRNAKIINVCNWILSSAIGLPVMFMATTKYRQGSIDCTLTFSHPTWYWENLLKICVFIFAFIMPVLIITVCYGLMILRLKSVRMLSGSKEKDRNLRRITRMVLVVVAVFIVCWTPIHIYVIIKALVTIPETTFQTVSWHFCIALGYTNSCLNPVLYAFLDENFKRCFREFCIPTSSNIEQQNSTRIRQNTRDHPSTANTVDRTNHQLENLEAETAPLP
T3 sequence (P35372 whole entry, looked up): as the sequence (P35372 whole entry) above
T3 sequence (P41145 whole entry, looked up): as the sequence (P41145 whole entry) above

| Compound | Ki [1] [nM] | Ki (Mu-type opioid receptor [2]) [nM] | Ratio [3] | Ratio [4] | Ratio [5] | Ke (Mu-type opioid receptor [6]) [nM] | Ki [7] [nM] | Ratio [8] | Ke [9] [nM] | Ke [10] [nM] |
| --- | --- | --- | --- | --- | --- | --- | --- | --- | --- | --- |
| N/C(=N\CCc1ccc2[nH]c3c(c2c1)C[C@@]1(O)[C@H]2Cc4ccc(O)c5c4[C@@]1(CCN2CC1CC1)[C@H]3O5)NCc1ccccc1 | 1.42 | 3.54 | 23 | 10 | 5 | 2.94 | 7.24 | 2 | 1.36 | 0.13 |
| N/C(=N/Cc1ccc(O)cc1)Nc1ccc2[nH]c3c(c2c1)C[C@@]1(O)[C@H]2Cc4ccc(O)c5c4[C@@]1(CCN2CC1CC1)[C@H]3O5 | 3.26 | 14.7 | 127 | 183 | 13 | 12.7 | 41.9 | 4.5 | 18.3 | 0.1 |
| N/C(=N/Cc1ccc([N+](=O)[O-])cc1)Nc1ccc2[nH]c3c(c2c1)C[C@@]1(O)[C@H]2Cc4ccc(O)c5c4[C@@]1(CCN2CC1CC1)[C@H]3O5 | 1.61 | 26.3 | 21 | 93 | 60 | 3.71 | 95.8 | 16 | 16.7 | 0.18 |
| N/C(=N/Cc1cccc(O)c1)Nc1ccc2[nH]c3c(c2c1)C[C@@]1(O)[C@H]2Cc4ccc(O)c5c4[C@@]1(CCN2CC1CC1)[C@H]3O5 | 2.74 | 14.2 | 33 | 33 | 6 | 4.28 | 17.6 | 5 | 4.35 | 0.13 |
| CCCN/C(=N\CC1CC1)Nc1ccc2[nH]c3c(c2c1)C[C@@]1(O)[C@H]2Cc4ccc(O)c5c4[C@@]1(CCN2CC1CC1)[C@H]3O5 | 2.38 | 22.4 | 41 | 79 | 6.5 | 3.26 | 15.5 | 9 | 6.31 | 0.08 |
| N/C(=N\CCc1ccc2[nH]c3c(c2c1)C[C@@]1(O)[C@H]2Cc4ccc(O)c5c4[C@@]1(CCN2CC1CC1)[C@H]3O5)NCc1ccc(N)cc1 | 0.95 | 7.78 | 6 | 4 | 5 | 1.57 | 5.05 | 8 | 0.95 | 0.25 |
| CCCC/N=C(\NCCCC)Nc1ccc2[nH]c3c(c2c1)C[C@@]1(O)[C@H]2Cc4ccc(O)c5c4[C@@]1(CCN2CC1CC1)[C@H]3O5 | 6.96 | 18.3 | 13 | 12 | 2 | 5.66 | 15 | 3 | 5.24 | 0.44 |
| N=C(N)NCc1ccc2[nH]c3c(c2c1)C[C@@]1(O)[C@H]2Cc4ccc(O)c5c4[C@@]1(CCN2CC1CC1)[C@H]3O5 | 0.18 | 36.9 | 81 | 389 | 389 | 3.23 | 70 | 205 | 15.5 | 0.04 |
| N/C(=N/Cc1ccc(Cl)cc1)Nc1ccc2[nH]c3c(c2c1)C[C@@]1(O)[C@H]2Cc4ccc(O)c5c4[C@@]1(CCN2CC1CC1)[C@H]3O5 | 0.66 | 29.8 | 37 | 55 | 129 | 5.24 | 85 | 45 | 7.67 | 0.14 |
| Oc1ccc2c3c1O[C@H]1c4[nH]c5ccc(N/C(=N/CC6CC6)NCc6ccccc6)cc5c4C[C@@]4(O)[C@@H](C2)N(CC2CC2)CC[C@]314 | 3.91 | 17.7 | 16 | 19 | 5 | 2.75 | 18.1 | 4.5 | 3.28 | 0.17 |
| N/C(=N/Cc1ccccc1)Nc1ccc2[nH]c3c(c2c1)C[C@@]1(O)[C@H]2Cc4ccc(O)c5c4[C@@]1(CCN2CC1CC1)[C@H]3O5 | 0.86 | 10.5 | 24 | 68 | 31 | 1.41 | 26.8 | 12 | 4.09 | 0.06 |
| N/C(=N/Cc1ccc(N)cc1)Nc1ccc2[nH]c3c(c2c1)C[C@@]1(O)[C@H]2Cc4ccc(O)c5c4[C@@]1(CCN2CC1CC1)[C@H]3O5 | 0.63 | 7.89 | 14 | 120 | 68 | 1.22 | 23.9 | 13 | 10.8 | 0.09 |
| N/C(=N\CCc1ccc2[nH]c3c(c2c1)C[C@@]1(O)[C@H]2Cc4ccc(O)c5c4[C@@]1(CCN2CC1CC1)[C@H]3O5)NCc1ccc(Cl)cc1 | 2.41 | 7.74 | 11 | 6 | 8 | 2.61 | 19.2 | 3 | 1.48 | 0.23 |
| N=C(N)NCCc1ccc2[nH]c3c(c2c1)C[C@@]1(O)[C@H]2Cc4ccc(O)c5c4[C@@]1(CCN2CC1CC1)[C@H]3O5 | 0.49 | 5.69 | 3 | 2 | 10 | 1.25 | 4.93 | 12 | 0.88 | 0.4 |
| N/C(=N\CCc1ccc2[nH]c3c(c2c1)C[C@@]1(O)[C@H]2Cc4ccc(O)c5c4[C@@]1(CCN2CC1CC1)[C@H]3O5)NCc1ccc([N+](=O)[O-])cc1 | 2.14 | 9.21 | 13 | 8 | 5 | 2.2 | 11.7 | 4 | 1.34 | 0.17 |
| CCC/N=C(\NCCC)Nc1ccc2[nH]c3c(c2c1)C[C@@]1(O)[C@H]2Cc4ccc(O)c5c4[C@@]1(CCN2CC1CC1)[C@H]3O5 | 2.72 | 9.83 | 18 | 9 | 3 | 4.59 | 8.52 | 4 | 2.43 | 0.26 |
| CCCC/N=C(\NCCCC)NCCc1ccc2[nH]c3c(c2c1)C[C@@]1(O)[C@H]2Cc4ccc(O)c5c4[C@@]1(CCN2CC1CC1)[C@H]3O5 | 4.8 | 7.89 | 12 | 3 | 1.5 | 4.62 | 6.73 | 1.5 | 1.05 | 0.39 |
